This note sets out measurements from ChEMBL document CHEMBL1127064, “A novel series of N-(1-aminoalkylidene)carboximidamides as potential hypoglycemic agents” (1993).

Each structure is given as a SMILES string. Activity calls are given as the source filed them. No cut-off for these calls is given here.

The test system of assay [1] is Rattus norvegicus. Briefly: Mean maximum percent lowering of glucose at a single dose of 10 mg/kg, subcutaneously using rat oral glucose tolerance test. It is filed as functional. To be noted: route subcutaneous. The gist of the method: (§1)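 Rats given a single 10 mg/kg sc dose, calculated as free base. Blood glucose is compared with controls at each time point by unpaired Student's t-test; a significant lowering at any point (95% confidence) counts as active. Each rat's maximum percent lowering from the matched control mean is averaged to give the mean maximum percent lowering.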

For assay [2], the species on record is Rattus norvegicus. In words: Effective dose to produce a 30% maximum decrease of glucose from control. It is filed as functional. The procedure, abridged:
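Rats, subcutaneous dosing at 10, 5 and 2.5 mg/kg, calculated as free base. For each rat, the maximum percent lowering of blood glucose from the control group mean at the matched time point is taken. The dose giving a 30% decrease, with its 95% CI, comes from regression of mean maximum percent decrease versus log dose (mg/kg).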

For assay [3], the system named is Rattus norvegicus. In words: Mean maximum percent lowering of glucose was determined at a single dose of 10 mg/kg, subcutaneously using rat oral glucose tolerance test; IA = inactive. It is filed as functional, organism-based. Set-up: dose 10 mg/kg. The procedure, abridged: as §1

The molecule `CCC/N=C(\N=C(\Nc1ccccc1)N1CCOCC1)C(C)C` yielded a Lowering in the assay with Rattus norvegicus [1] of 31%.

For the molecule `CC(=N/Cc1ccccc1)/N=C(/Nc1ccccc1)N1CCOCC1`, in the assay on Rattus norvegicus [1], the Lowering worked out at 50%. Further, in the assay listed under Rattus norvegicus [2], the ED30 amounted to 4.3 mg/kg.

Take `CCOC(=O)C/N=C(C)\N=C(\Nc1ccccc1)N1CCOCC1`: the IA entry in the assay on Rattus norvegicus [3] is “inactive”.

Molecule `C/N=C(C)\N=C(\Nc1ccccc1)N1CCOCC1` gave a Lowering in the assay on Rattus norvegicus [1] of 45%. The molecule also returned an ED30 in the assay listed under Rattus norvegicus [2] of 2.6 mg/kg.

`CC(=N/C(C)C)/N=C(/Nc1ccccc1)N1CCOCC1` gave a Lowering in the assay on Rattus norvegicus [1] of 42%. The molecule also gave an ED30 in the assay filed under Rattus norvegicus [2] of 3.9 mg/kg.

In the assay on Rattus norvegicus [1], `CCC(=N/C)/N=C(/Nc1ccccc1)N1CCOCC1` showed a Lowering of 42%.

On to `C/C(=N\C(=N\c1ccccc1)N1CCOCC1)N(Cc1ccccc1)c1ccccc1`, for which the Lowering in the assay on Rattus norvegicus [1] was found to be 17%.

For the molecule `CC(=N/CCO)/N=C(/Nc1ccccc1)N1CCOCC1`, in the assay with Rattus norvegicus [1], the Lowering is 15%.

As for `CC(=N/S(C)(=O)=O)/N=C(/Nc1ccccc1)N1CCOCC1`, in the assay on Rattus norvegicus [3], the IA result was “inactive”.

For the molecule `CN(C)/C(=N/C(=N/c1ccccc1)N1CCOCC1)C1CCCCC1`, in the assay on Rattus norvegicus [1], the Lowering worked out at 27%.

In the case of `C/N=C(\N=C(\Nc1ccccc1)N1CCCC1)C(C)C`, the Lowering with Rattus norvegicus [1] was determined as 43%.

`CC/N=C(\N=C(\Nc1ccccc1)N1CCOCC1)C(C)C`: in the assay on Rattus norvegicus [1], the Lowering is recorded as 26%.

With `CC(C)/C(=N\C(=N\c1ccccc1)N1CCOCC1)N(C)C`, the Lowering with Rattus norvegicus [1] turned out to be 43%. The same molecule displayed an ED30 in the assay filed under Rattus norvegicus [2] of 4.3 mg/kg.

For the molecule `CN/C(=N/C(=N/c1ccccc1OC)N1CCOCC1)C(C)C`, the Lowering with Rattus norvegicus [1] is recorded as 21%.

As to `CCCCN(C)/C(C)=N/C(=N/c1ccccc1)N1CCOCC1`, the Lowering in the assay with Rattus norvegicus [1] is recorded as 33%. This molecule showed an ED30 in the assay filed under Rattus norvegicus [2] of 7.6 mg/kg.

In turn, `CCC/N=C(C)\N=C(\Nc1ccccc1)N1CCOCC1` showed a Lowering in the assay with Rattus norvegicus [1] of 56%. Further, the ED30 in the assay filed under Rattus norvegicus [2] was 0.97 mg/kg.

In the case of `C/C(=N\C(=N\c1ccccc1)N1CCOCC1)N1CCCCC1`, the Lowering in the assay with Rattus norvegicus [1] is 46%. The molecule further had an ED30 in the assay filed under Rattus norvegicus [2] of 5.3 mg/kg.

The molecule `CC/C(=N\C(=N\c1ccccc1)N1CCOCC1)N(C)C` registered a Lowering in the assay on Rattus norvegicus [1] of 43%. In the assay filed under Rattus norvegicus [2], this molecule registered an ED30 of 5.3 mg/kg.

Regarding `CC(=N)/N=C(/Nc1ccccc1)N1CCOCC1`, in the assay with Rattus norvegicus [1], the Lowering was found to be 21%.

Molecule `CC/N=C(C)\N=C(\Nc1ccccc1)N1CCOCC1` returned a Lowering in the assay with Rattus norvegicus [1] of 48%. For the same molecule, the ED30 in the assay filed under Rattus norvegicus [2] came to 4.6 mg/kg.

As for `CC(C)C(=N)/N=C(/Nc1ccccc1)N1CCOCC1`, the Lowering in the assay on Rattus norvegicus [1] was determined as 34%.

In turn, `CC(=N/C(C)(C)C)/N=C(/Nc1ccccc1)N1CCOCC1` had a Lowering with Rattus norvegicus [1] of 45%. In the assay listed under Rattus norvegicus [2], this molecule showed an ED30 of 4.2 mg/kg.

With `CC(=O)N/C(C)=N/C(=N/c1ccccc1)N1CCOCC1`, the Lowering in the assay with Rattus norvegicus [1] is listed as 22%.

`CN(C)/C=N/C(=N/c1ccccc1)N1CCOCC1` returned a Lowering with Rattus norvegicus [1] of 22%.

In the assay on Rattus norvegicus [1], `C/C(=N\C(=N\c1ccccc1)N1CCOCC1)N(C)C` gave a Lowering of 38%. The molecule further registered an ED30 in the assay filed under Rattus norvegicus [2] of 6.7 mg/kg.

Consider `CN(C)/C(CC(C)(C)C)=N/C(=N/c1ccccc1)N1CCOCC1`, for which, in the assay with Rattus norvegicus [1], the Lowering was 37%. The molecule further showed an ED30 in the assay listed under Rattus norvegicus [2] of 5.9 mg/kg.

In the assay on Rattus norvegicus [1], `C/N=C(\N=C(\Nc1ccccc1)N1CCOCC1)C(C)C` yielded a Lowering of 52%. In the assay listed under Rattus norvegicus [2], this molecule displayed an ED30 of 1.5 mg/kg.

`C/C(=N\C(=N\c1ccccc1)N1CCOCC1)N(C)c1ccccc1` had a Lowering in the assay with Rattus norvegicus [1] of 20%.

Take `CC(=N/c1ccccc1)/N=C(/Nc1ccccc1)N1CCOCC1`: in the assay on Rattus norvegicus [1], the Lowering came to 26%.

On to `CCCCCC/C(=N\C(=N\c1ccccc1)N1CCOCC1)N(C)C`, for which the Lowering in the assay with Rattus norvegicus [1] was found to be 31%.

For `CN(C)/C(=N/C(=N/c1ccccc1)N1CCOCC1)C(C)(C)C`, the Lowering in the assay with Rattus norvegicus [1] worked out at 40%. In the assay filed under Rattus norvegicus [2], this molecule had an ED30 of 9.6 mg/kg.

Take `CN(C)/C(=N/C(=N/c1ccccc1)N1CCOCC1)c1ccccc1`: the Lowering in the assay on Rattus norvegicus [1] is listed as 25%.

In the assay with Rattus norvegicus [1], `C/N=C(\N=C(\Nc1ccc(F)cc1)N1CCOCC1)C(C)C` showed a Lowering of 42%.

For `C/C(=N\C(=N\c1ccccc1)N1CCOCC1)N1CCOCC1`, in the assay on Rattus norvegicus [1], the Lowering came out at 24%.

Take `CC(C)/N=C(\N=C(\Nc1ccccc1)N1CCOCC1)C(C)C`: the Lowering in the assay on Rattus norvegicus [1] worked out at 23%.

On to `CN1CCC/C1=N\C(=N\c1ccccc1)N1CCOCC1` [LINOGLIRIDE], for which, in the assay on Rattus norvegicus [1], the Lowering is reported as 34%. The molecule also registered an ED30 in the assay filed under Rattus norvegicus [2] of 6.1 mg/kg.

`CN(C)/C(Cc1ccccc1)=N/C(=N/c1ccccc1)N1CCOCC1`: the Lowering in the assay with Rattus norvegicus [1] is 27%.

Consider `C/C(=N\C(=N\c1ccccc1)N1CCOCC1)N1CCN(C)CC1`, for which the IA entry in the assay with Rattus norvegicus [3] was “inactive”.
